Most compounds without a hit are left out; they make up all but 1.6% or so of the library.
VLA-4 inh: inhibition in a human VLA-4 binding assay; P13612; VLA-4 expressing cells, ligand binding flow cytometry; inhibition, % (about 7 µM as worked out from the volumes in the protocol); hit rate 0.2% among 330,000; in the data active = inhibition above about 50%
NR2E3 ag-1: activates human NR2E3 receptor; Q9Y5X4; CHO-S Gal4-NCOR/VP16-NR2E3 two-hybrid, luciferase; inhibition of corepressor binding, % at 3.98 µM; hit rate 0.35% among 360,000;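 active = inhibition above the mean of all tested compounds plus 3 SD, cut at about 70% in these data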;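 note: 0% = DMSO with NR2E3 transfected cells and 100% = cells lacking NR2E3 construct; higher means lower luciferase signal from less NR2E3 corepressor binding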
Rev-erbA mod: Rev-erb alpha (human) modulation | hit rate 0.79% among 370,000 | P20393 | AID 1259318 | Rev-erbα–FITC-DNA binding, fluorescence polarization, 90 min | activity, % at 10 µM;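 active = activity above about 14%, limit read from the data; passing the limit was not always enough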;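 note: 0% = DMSO wells with 35 nM protein and 100% = DMSO wells with 750 nM protein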
Target sequence (P20393 whole entry, looked up): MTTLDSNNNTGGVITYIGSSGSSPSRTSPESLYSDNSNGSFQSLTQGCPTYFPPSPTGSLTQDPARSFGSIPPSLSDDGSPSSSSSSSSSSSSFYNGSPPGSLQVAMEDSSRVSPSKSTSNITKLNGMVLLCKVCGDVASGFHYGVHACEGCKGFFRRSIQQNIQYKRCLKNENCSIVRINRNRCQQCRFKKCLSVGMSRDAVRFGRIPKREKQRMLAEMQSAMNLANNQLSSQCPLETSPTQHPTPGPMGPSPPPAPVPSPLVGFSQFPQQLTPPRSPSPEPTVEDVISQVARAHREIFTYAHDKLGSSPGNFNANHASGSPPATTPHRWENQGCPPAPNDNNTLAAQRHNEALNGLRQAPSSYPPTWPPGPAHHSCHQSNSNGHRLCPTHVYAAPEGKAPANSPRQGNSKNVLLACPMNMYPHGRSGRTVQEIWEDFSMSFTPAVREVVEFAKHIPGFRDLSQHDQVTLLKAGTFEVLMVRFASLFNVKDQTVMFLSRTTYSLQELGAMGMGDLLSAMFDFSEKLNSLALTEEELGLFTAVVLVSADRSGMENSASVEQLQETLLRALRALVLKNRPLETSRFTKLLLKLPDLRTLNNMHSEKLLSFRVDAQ
PG9 Ab binder: binds the HIV-1 gp120 antibody PG9; AID 624416; inhibition, % at 6.7 µM; hit rate 0.43% among 360,000; TR-FRET gp120-PG9 antibody binding; in the data active = inhibition above about 8.5%
NR2E3 ag-2: activates human photoreceptor nuclear receptor NR2E3 | GST-NR2E3/biotin-RetCOR TR-FRET, 1536-well | inhibition of corepressor binding, % at 4.78 µM | hit rate 0.12% among 320,000;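 active = percent inhibition above the cutoff of mean plus 3 SD of all tested compounds, set per screening campaign, cut at about 20% in these data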;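 note: 0% = DMSO wells and 100% = biotin wells as full block of FRET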
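Material: NR2E3–RetCOR corepressor complex / Incubation: Compound–protein incubation for 5 h at 4 °C / Dosing: compound at 4.8 µM, single dose / Detection: time-resolved FRET / Benchmarks: high control biotin, low control 0.6% DMSO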
PG9 binder conf: confirmation of small molecules binding HIV-1 gp120 antibody PG9 | shares compounds with PG9 Ab binder | TR-FRET PG9 antibody binding, biochemical | inhibition, % at 6.7 µM | hit rate 90% among 1,500 | AID 651571; in the data active = inhibition above about 9%
PGV04 Ab binding: binds control antibody PGV04 in PG9 binder counter-screen | shares compounds with PG9 Ab binder | TR-FRET PGV04 antibody-gp120 binding, biochemical | inhibition, % at 6.7 µM | hit rate 95% among 1,500; in the data active = inhibition above about 9.5%
PG9 binder DR: PG9 antibody binding, dose response; shares compounds with PG9 Ab binder; TR-FRET PG9 antibody-gp120 binding inhibition; IC50, µM; 95 tested, under 10 active; AID 651848; in the data active = IC50 below about 10 µM
PGV04 DR counter: binds control antibody PGV04 in PG9 counter-screen; shares compounds with PG9 Ab binder; hit rate 20% among 95; IC50, µM; TR-FRET binding to control antibody PGV04
PG126 DR counter: binds control antibody PG126 in PG9 counter-screen | shares compounds with PG9 Ab binder | TR-FRET binding to antibody PG126, counterscreen | IC50, µM | hit rate 20% among 95 | AID 651939
NR1D1 mod conf: Rev-erb alpha (human) modulation, hit confirmation; shares compounds with Rev-erbA mod; Rev-erb alpha FITC-DNA binding, fluorescence polarization, 90 min; activation, % at 25 µM; hit rate 61% among 3,000; AID 1259319;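 active = activation at or above a set limit, or at least 3 SD above the negative control mean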;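 note: 0% = 35 nM protein with DMSO and 100% = 750 nM protein high control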
RORg counter: affects RORgamma DNA binding in a Rev-erb alpha counter-screen; hit rate 8% among 910; purified RORgamma protein-FITC-DNA binding, fluorescence polarization; IC50, µM; shares compounds with Rev-erbA mod;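 active = Compounds whose fitted half-maximal concentration for disrupting protein-DNA binding is below 10 micromolar; the record names Rev-erb in its text, so the target is in doubt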
Active calls of the source: *; i = inactive; . = no result shown. Cut-off read from the data, not from the text of the source, unless noted: active = IC50 below about 9 µM; inactive = the rest.

SMILES | VLA-4 inh | NR2E3 ag-1 | Rev-erbA mod | PG9 Ab binder | NR2E3 ag-2 | PG9 binder conf | PGV04 Ab binding | NR1D1 mod conf | others
Cc1ccc(-n2nnnc2SCC(=O)c2ccc3c(c2)NC(=O)CO3)c(C)c1 | 0 | -1 | 25* | 13* | 1 | 11* | 30* | 24*
CCn1c(=O)c(-c2nc3ccccc3[nH]2)c(O)c2ccccc21 | 13 | . | 32* | 44* | 4 | 43* | 49* | 1
CO/N=C(\C(=O)N[C@@H]1C(=O)N2C(C(=O)OCOC(=O)C(C)(C)C)=C(C)CS[C@H]12)c1csc(N)n1 | . | . | 5 | . | . | . | . | .
COc1ccc2c(c1)CO[C@H]([C@H](O)COC(C)=O)[C@H]2/C=C/c1ccccc1 | . | . | 10 | . | . | . | . | .
Cc1ccc(Cn2cc(CN(C(C)(C)C)S(=O)(=O)c3ccccc3Br)nn2)cc1 | . | . | 8 | . | . | . | . | .
Cc1ccc(NC(=O)CN(C)C(=O)COc2ncnc3ccc(Br)cc23)cc1 | -13 | -22 | 21* | 21* | 0 | 9.1* | 8 | 17* | PG9 binder DR=i;PGV04 DR counter=i;PG126 DR counter=i
O=C1N[C@@H](Cc2ccccc2)COC(=O)[C@H](Cc2ccc(F)cc2)C/C=C\C[C@H]1CC(=O)N(CCO)Cc1ccccc1 | 1 | -23 | -4 | 1 | . | . | . | .
CC(=O)c1cccc(NC(=O)N2CCCCCC2)c1 | -1 | -16 | 0 | -1 | 0 | . | . | .
CCOc1ccccc1-c1nc(-c2cc3ccc(C)cc3[nH]c2=O)no1 | -1 | 16 | 66* | 18* | 2 | 13* | 27* | 44*
CCCc1nc(SCC(=O)Nc2nnc(CC)s2)c2c(C)c(C)sc2n1 | 8 | 1 | 26* | 12* | 1 | 18* | 16* | 15 | PG9 binder DR=>67;PGV04 DR counter=i;PG126 DR counter=i
Cc1ccc(-c2nc3ncccc3o2)cc1NC(=O)c1cc2ccccc2o1 | -16 | -25 | 19* | 8.9* | 1 | 12* | 35* | 0
CCOC(=O)[C@@]12CCC3=C1N(CCC3)C(=O)[C@H](CC(=O)N1CCSCC1)C2 | . | . | 2 | . | . | . | . | .
COc1ccccc1CNC(=O)COC(=O)c1cccnc1SCC(=O)NCc1ccccc1OC | -10 | -17 | 47* | 19* | 10 | 29* | 43* | 31* | RORg counter=>40
COC(=O)CN1CCN(C(=O)c2nocc2C)CC1 | . | . | 3 | . | . | . | . | .
CCCn1c(=O)c(-c2nc3ccccc3[nH]2)c(O)c2ccccc21 | 2 | 16 | 26* | 50* | 0 | 62* | 71* | -4
Cc1cc(C)c2nc(-c3ccccn3)cc(C(=O)NCc3ccc(S(N)(=O)=O)cc3)c2c1 | -8 | -10 | -5 | 2 | 2 | . | . | .
CCCCCC(=O)NC1CCCCN(Cc2ccc(C)cc2)C1=O (stereo not drawn) | . | . | 5 | . | . | . | . | .
COc1ccc(-c2nnc(NC(=O)c3cccs3)s2)c(OC)c1 | 5 | -16 | 3 | 0 | -3 | . | . | .
O=C(CNS(=O)(=O)c1cccs1)N1CCN(c2ncccn2)CC1 | . | . | -6 | . | . | . | . | .
C=CCOC(=O)c1sc(NC(=O)c2ccc(OC)cc2)nc1C | 10 | -15 | 39* | 18* | 2 | 22* | 39* | 25*
CCOc1ccc(-n2c(=O)c3sccc3n(CC(=O)Nc3cccc(OC)c3)c2=O)cc1 | 26 | 2 | 31* | 24* | -3 | 26* | 43* | 27*
Cc1cc(C)c2c(N)c(C(=O)Nc3ccccc3Br)sc2n1 | -8 | -82 | 38* | 9.1* | -10 | 23* | 38* | 28*
Cc1cccc2cc(C#N)c(SCC(=O)N3CCC(C)CC3)nc12 | 15 | 10 | 53* | 8.8* | -1 | 12* | 16* | 65* | RORg counter=i
COP(=O)(O)C(C)NC(=O)OCc1ccccc1 (stereo not drawn) | . | . | 8 | . | . | . | . | .
Cc1cccc2cc(C#N)c(SCC(=O)N3CC(=O)Nc4ccccc43)nc12 | -10 | 32 | 90* | 30* | -9 | 46* | 75* | 67* | RORg counter=>40
SMILES | VLA-4 inh | NR2E3 ag-1 | Rev-erbA mod | PG9 Ab binder | NR2E3 ag-2 | PG9 binder conf | PGV04 Ab binding | NR1D1 mod conf | others
CCOC(=O)CSc1nc(N)c(C#N)c(-c2ccc(OC)cc2)c1C#N | 8 | -21 | 76* | 63* | 1 | 68* | 23* | 55* | PG9 binder DR=7.6*;PGV04 DR counter=6.1*;PG126 DR counter=7*
CCc1nnc(NC(=O)C(CC)c2ccccc2)s1 (stereo not drawn) | -2 | -22 | -5 | 0 | 2 | . | . | .
CCC(=O)N1CCc2cc(Br)c(S(=O)(=O)NCCCN(CC)Cc3ccccc3)cc21 | . | . | -2 | . | . | . | . | .
COc1ccc(-c2c(C#N)c(N)nc(Sc3ccc(Cl)cc3)c2C#N)cc1 | 6 | -12 | 83* | 31* | 6 | 97* | 95* | 48* | PG9 binder DR=8.5*;PGV04 DR counter=4.4*;PG126 DR counter=4.9*;RORg counter=>40
Cc1ccc(-n2c(SCC(=O)NCc3ccco3)nc3sc4c(c3c2=O)CC(C)(C)SC4)cc1 | -4 | -30 | 71* | 16* | -1 | 20* | 32* | 64* | RORg counter=5.6*
CCCCc1cc(=O)oc2cc(OCC(=O)N3CCc4ccccc43)ccc12 | 4 | -28 | 15 | -1 | 1 | . | . | .
Brc1cc(Br)c2nc3c(cc2c1)CCC3 | -25 | -39 | 33* | 52* | 18 | 58* | 66* | 23*
CCOC(=O)CC[C@H]1CC[C@]2(CCCN(C(=O)c3ccno3)C2)O1 | . | . | 3 | . | . | . | . | .
Cc1c(NC(=O)C2CCCN(S(=O)(=O)c3cnc[nH]3)C2)c(=O)n(-c2ccccc2)n1C (stereo not drawn) | 34 | -9 | 2 | -1 | 2 | . | . | .
CC(C)(C)CCN1C[C@@H]2C(CNC(=O)c3cc(Cl)cc(Cl)c3)[C@@H]2C1 (stereo partly drawn) | . | . | -5 | . | . | . | . | .
COc1cc(OC)cc(-c2c(Sc3ccccc3)c3cc(-c4ccc5c(c4)OCCO5)ccc3n2C)c1 | . | -31 | 23* | 45* | . | 55* | 73* | 21*
COc1cccc(OC)c1NC(=O)OC1CCC12CCC(c1ccccc1)CC2 (stereo not drawn) | . | . | -11 | . | . | . | . | .
CC(C)Cn1c(N)c(C(=O)CSc2nc3ncc(Cl)cc3[nH]2)c(=O)n(C)c1=O | 22 | 18 | 2 | -2 | -3 | . | . | .

Screens deposited in PubChem by several laboratories.
